Measurements: ChEMBL document CHEMBL1125259, “Lipophilic glycosyl phosphotriester derivatives of AZT: synthesis, NMR transmembrane transport study, and antiviral activity” (1991)

Key:
Assay type in all cases: functional
[1] = target: Human immunodeficiency virus type 1 reverse transcriptase (Human immunodeficiency virus 1) (UniProt Q72547); assay: Compound ability to inhibit the production of HIV reverse transcriptase (RT) in preinfected PBL (peripheral blood lymphocytes) at 14 days at a concentration 1 uM
How it was run: (§1)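 PBL were infected with HIV-1 for 1 h at 37 °C, washed twice, and resuspended in complete medium with 10% interleukin-2 and anti-human α-interferon (1000 units/mL). Cells were plated at 1×10^6 cells/well with or without compound. At each time point, 50 µL supernatant was taken for RT assay ([³H]dTTP incorporation, cpm).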

[2] = target: Human immunodeficiency virus type 1 reverse transcriptase (Human immunodeficiency virus 1) (UniProt Q72547); assay: Percent inhibition evaluated for anti-RT activity at 0 days of culture; design: concentration or dose not given beside the values; details: concentration not given here
How it was run: (§2)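 HIV-1 (12 500 CCID50) was preincubated with compound at 25 µM final for 60 min at 37 °C, pelleted by ultracentrifugation and resuspended. RT was measured at once with poly(rA)-oligo(dT) and ³H-dTTP (1 h, 37 °C, cpm). Treated virus was then put on CEM-C113 cells for 60 min and replaced with compound-free medium. Supernatant RT was read at days 7 and 9.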

[3] = target: Human immunodeficiency virus type 1 reverse transcriptase (Human immunodeficiency virus 1) (UniProt Q72547); assay: Compound ability to inhibit the production of HIV reverse transcriptase (RT) in preinfected PBL (peripheral blood lymphocytes) at 14 days at a concentration 5 uM; how it was run: as §1
CCRF-CEM [4] = assay: Concentration that reduced by 50% the HIV induced CPE (cytopathic effect) on day 7.; details: Homo sapiens, 168 h, read-out: ED50 (the source's name)
How it was run: (§3)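 CEM-C113 cells (1×10^5 cells/mL) were infected with HIV-1 LAV-Bru or mock-infected, with compound dilutions in triplicate, for at least 7 days. Medium with or without drug was renewed every 3–4 days for longer runs. MTT absorbance was read at 540 nm. CD50 = 50% reduction of mock-infected absorbance; ED50 = dose giving 50% protection from CPE. Values are averages of at least two experiments.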

[5] = target: Human immunodeficiency virus type 1 reverse transcriptase (Human immunodeficiency virus 1) (UniProt Q72547); assay: Percent inhibition measured as the production of HIV reverse transcriptase (RT) in culture supernatant of monocytic U937 on at 11 days at a concentration 1 uM
How it was run: (§4)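 U937 cells in RPMI 1640 with 5% heat-inactivated FCS, penicillin, streptomycin and polybrene (2 μg/mL), 37 °C, 5% CO2. Infected with HIV-1 LAV-Bru; compounds diluted in PBS. 50 μL supernatant aliquots were assayed for RT: 1 h, 37 °C, pH 7.8, Mg2+, poly(rA)-oligo(dT), [3H]dTTP, TCA-pyrophosphate stop, filter counting. % inhibition = 100 − 100 × (treated cpm / virus-control cpm).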

[6] = target: Human immunodeficiency virus type 1 reverse transcriptase (Human immunodeficiency virus 1) (UniProt Q72547); assay: Compound ability to inhibit the production of HIV reverse transcriptase (RT) in preinfected PBL (peripheral blood lymphocytes) at 7 days at a concentration 5 uM; how it was run: as §1
[7] = target: Human immunodeficiency virus type 1 reverse transcriptase (Human immunodeficiency virus 1) (UniProt Q72547); assay: Compound ability to inhibit the production of HIV reverse transcriptase (RT) in preinfected PBL (peripheral blood lymphocytes) at 21 days at a concentration 5 uM; how it was run: as §1
[8] = target: Human immunodeficiency virus type 1 reverse transcriptase (Human immunodeficiency virus 1) (UniProt Q72547); assay: Compounds were evaluated for anti-RT activity by MTT dose and %protection was reported at 7 days of culture
How it was run: (§5)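 HIV-1 was preincubated with compound at 25 µM for 60 min at 37 °C, pelleted, and added to CEM-C113 cells (1×10^5 cells/mL) for 60 min at 37 °C. Medium was then replaced without compound. At days 7 and 9, viability was read by MTT assay on 100 µL of cell suspension.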

[9] = target: Human immunodeficiency virus type 1 reverse transcriptase (Human immunodeficiency virus 1) (UniProt Q72547); assay: Compound ability to inhibit the production of HIV reverse transcriptase (RT) in culture supernatant of monocytic U937 on at 14 days at a concentration 1 uM
How it was run: (§6)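 HIV-1-infected monocytic U937 cultures were kept up to 14 days with compound. Supernatant RT activity was measured as for CEM-C113, as [³H] cpm/50 µL. % inhibition = 100 − 100 × (cpm of treated samples / cpm of control virus).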

[10] = target: Human immunodeficiency virus type 1 reverse transcriptase (Human immunodeficiency virus 1) (UniProt Q72547); assay: Compounds were evaluated for anti-RT activity at 9 days of culture; how it was run: as §2
[11] = target: Human immunodeficiency virus type 1 reverse transcriptase (Human immunodeficiency virus 1) (UniProt Q72547); assay: Compound ability to inhibit the production of HIV reverse transcriptase (RT) in culture supernatant of CEM-CL13 on at 7 days at a concentration 0.2 uM
How it was run: (§7)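 CEM-C113 cells in RPMI 1640 with 5% heat-inactivated FCS and polybrene (2 µg/mL) were plated at 1×10^5 cells/mL with compound in PBS, in triplicate, and infected with HIV-1 LAV-Bru. From day 7, every 3–4 days, fresh medium with or without drug was added and 50 µL supernatant was taken for RT microassay. The RT microassay used poly(rA)-oligo(dT) and (methyl-³H)dTTP for 1 h at 37 °C, with TCA precipitation, read as cpm/50 µL.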

CCRF-CEM [12] = assay: Concentration that reduced by 50% the HIV induced CPE (cytopathic effect) on day 11.; details: Homo sapiens, 264 h, read-out: ED50 (the source's name); how it was run: as §3
[13] = target: Human immunodeficiency virus type 1 reverse transcriptase (Human immunodeficiency virus 1) (UniProt Q72547); assay: Compounds were evaluated for anti-RT activity by MTT dose and % cell / viability was reported at 13 days of culture
[14] = target: Human immunodeficiency virus type 1 reverse transcriptase (Human immunodeficiency virus 1) (UniProt Q72547); assay: Compounds were evaluated for anti-RT activity by MTT dose and % cell / viability was reported at 9 days of culture; how it was run: as §5
[15] = target: Human immunodeficiency virus type 1 reverse transcriptase (Human immunodeficiency virus 1) (UniProt Q72547); assay: Compounds were evaluated for anti-RT activity at 0 days of culture; how it was run: as §2
[16] = target: Human immunodeficiency virus type 1 reverse transcriptase (Human immunodeficiency virus 1) (UniProt Q72547); assay: Compound ability to inhibit the production of HIV reverse transcriptase (RT) in culture supernatant of CEM-CL13 on at 22 days at a concentration 0.2 uM; how it was run: as §7
CCRF-CEM [17] = assay: Concentration required to reduce the viability of uninfected cells (CEM-CL13) by 50% on day 7.; details: Homo sapiens, 168 h, read-out: CD50 (the source's name); how it was run: as §3
[18] = target: Human immunodeficiency virus type 1 reverse transcriptase (Human immunodeficiency virus 1) (UniProt Q72547); assay: Compound ability to inhibit the production of HIV reverse transcriptase (RT) in culture supernatant of monocytic U937 on at 11 days at a concentration 1 uM; how it was run: as §6
CCRF-CEM [19] = assay: Concentration that reduced by 50% the HIV induced CPE (cytopathic effect) on day 19.; details: Homo sapiens, 456 h, read-out: ED50 (the source's name); how it was run: as §3
[20] = target: Human immunodeficiency virus type 1 reverse transcriptase (Human immunodeficiency virus 1) (UniProt Q72547); assay: Percent inhibition evaluated for anti-RT activity at 7 days of culture; design: concentration or dose not given beside the values; details: concentration not given here; how it was run: as §2
CCRF-CEM [21] = assay: Concentration required to reduce the viability of uninfected cells (CEM-CL13) by 50% on day 19.; details: Homo sapiens, 456 h, read-out: CD50 (the source's name); how it was run: as §3
[22] = target: Human immunodeficiency virus type 1 reverse transcriptase (Human immunodeficiency virus 1) (UniProt Q72547); assay: Compounds were evaluated for anti-RT activity by MTT dose and %protection was reported at 13 days of culture
[23] = target: Human immunodeficiency virus type 1 reverse transcriptase (Human immunodeficiency virus 1) (UniProt Q72547); assay: Compounds were evaluated for anti-RT activity by MTT dose and % cell / viability was reported at 7 days of culture; how it was run: as §5
[24] = target: Human immunodeficiency virus type 1 reverse transcriptase (Human immunodeficiency virus 1) (UniProt Q72547); assay: Percent inhibition measured as the production of HIV reverse transcriptase (RT) in culture supernatant of monocytic U937 on at 14 days at a concentration 1 uM; how it was run: as §4
[25] = target: Human immunodeficiency virus type 1 reverse transcriptase (Human immunodeficiency virus 1) (UniProt Q72547); assay: Compound ability to inhibit the production of HIV reverse transcriptase (RT) in culture supernatant of monocytic U937 on at 7 days at a concentration 1 uM; how it was run: as §6
CCRF-CEM [26] = assay: Concentration that reduced by 50% the HIV induced CPE (cytopathic effect) on day 22.; details: Homo sapiens, 528 h, read-out: ED50 (the source's name); how it was run: as §3
[27] = target: Human immunodeficiency virus type 1 reverse transcriptase (Human immunodeficiency virus 1) (UniProt Q72547); assay: Percent inhibition measured as the production of HIV reverse transcriptase (RT) in culture supernatant of monocytic U937 on at 7 days at a concentration 1 uM; how it was run: as §4

Row | SMILES | Activity (c.p.m. 50ul-1) [1] | inhibition [2] | Activity (c.p.m. 50ul-1) [3] | EC50 (CCRF-CEM [4]) | inhibition [5] | Activity (c.p.m. 50ul-1) [6] | Activity (c.p.m. 50ul-1) [7] | Protection [8] | Activity (c.p.m. 50ul-1) [9] | Activity (c.p.m. 50ul-1) [10] | Activity (c.p.m. 50ul-1) [11] | EC50 (CCRF-CEM [12]) | Cell viability [13] | Cell viability [14] | Activity (c.p.m. 50ul-1) [15] | Activity (c.p.m. 50ul-1) [16] | CC50 (CCRF-CEM [17]) | Activity (c.p.m. 50ul-1) [18] | EC50 (CCRF-CEM [19]) | inhibition [20] | also measured
1 | Cc1cn([C@H]2C[C@H](N=[N+]=[N-])[C@@H](COP(=O)(O)OCCO[C@H]3O[C@H](CO)[C@@H](O)[C@H](O)[C@@H]3O)O2)c(=O)[nH]c1=O | 39700 | 0% | 471 | 160 nM | 0% | 855 | 3380 | 20% | 25000 | 39000 | 4400 | 150 nM | 20% | 28% | 30000 | 27000 | 25000 nM | 174000 | 140 nM | 25% | CC50 (CCRF-CEM [21]): 30000 nM; Protection [22]: 7%; Cell viability [23]: 39%; inhibition [24]: 0%; Activity (c.p.m. 50ul-1) [25]: 306000; EC50 (CCRF-CEM [26]): 600 nM; inhibition [27]: 0%
2 | Cc1cn([C@H]2C[C@H](N=[N+]=[N-])[C@@H](COP(=O)(O)OC[C@H]3OC(O)[C@@H](O)[C@@H](O)[C@@H]3O)O2)c(=O)[nH]c1=O (stereo partly specified) | 46100 | 0% | 4130 | 130 nM | 5% | 967 | 19500 | 38% | 22500 | 34000 | 3400 | 200 nM | 18% | 36% | 25000 | 27000 | 27000 nM | 137000 | 200 nM | 62% | CC50 (CCRF-CEM [21]): 24000 nM; Protection [22]: 3%; Cell viability [23]: 54%; inhibition [24]: 0%; Activity (c.p.m. 50ul-1) [25]: 425000; EC50 (CCRF-CEM [26]): 600 nM; inhibition [27]: 0%
3 | CCCCCCCCCCCCCCCCOP(=O)(OC[C@H]1OC(O)[C@H](O)[C@@H](O)[C@@H]1O)OC[C@H]1OC(n2cc(C)c(=O)[nH]c2=O)C[C@@H]1N=[N+]=[N-] (stereo partly specified) | 144000 | 9% | 157000 | 180 nM | 53% | 8210 | 150000 | 81% | 4000 | 13000 | 4500 | 180 nM | 39% | 62% | 16000 | 45000 | 11000 nM | 68000 | 1500 nM | 87% | CC50 (CCRF-CEM [21]): 3200 nM; Protection [22]: 28%; Cell viability [23]: 85%; inhibition [24]: 79%; Activity (c.p.m. 50ul-1) [25]: 66000; EC50 (CCRF-CEM [26]): 800 nM; inhibition [27]: 73%
